Tested on: MS2 coat protein
Test: apparent Kd, MS2 coat protein; higher = weaker binding; RNA-MaP array; theophylline 2 mM where present
Procedure, shortened: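 Designs on Illumina sequencing-chip clusters, transcribed by stalled E. coli RNA polymerase, were exposed to SNAP-549-labelled MS2 coat protein in doubling steps from 0.7 or 1.5 nM up to 3 µM, without and then with constant ligand. The buffer held 100 mM Tris-HCl pH 7.5, 80 mM KCl, 4 mM MgCl2, BSA, DTT, yeast tRNA and Tween-20. Apparent Kd values are medians of filtered per-cluster binding-curve fits to green signal normalised to red-channel RNA signal and control-cluster median Fmax.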

[1] = designed as: OFF switch for theophylline, no ligand
[2] = ligand present: theophylline, designed as: OFF switch for theophylline
[3] = designed as: ON switch for theophylline, no ligand
[4] = ligand present: theophylline, designed as: ON switch for theophylline

| Sequence | apparent Kd [1] [nM] | apparent Kd [2] [nM] | apparent Kd [3] [nM] | apparent Kd [4] [nM] |
| --- | --- | --- | --- | --- |
| GUAUGGAAACAUACUAUGGUAUCGUGAGAUACCAGUACAGAAAUGUACCCUUGGCAGCUCGCGCAUACAUGAGGAUCACCCAUGU | 18.1 | 25.7 |  |  |
| GUCAGUAGAACAGAUACCAGUCAAAAGCUGUGAUCUCAUAACAUGAGGAUCACCCAUGUUGACCCUUGGCAGCUGUGGGCGAGGG | 19.6 | 64.6 |  |  |
| GUGUUUGUGUGAGAUACCAGUGAGGCCACAUGAGGAUCACCCAUGUCCCUCACUCCGGCCCACCCUUGGCAGCUCUUAUAGUAGU | 9.39 | 38.4 |  |  |
| GUUAUGGACCUGGAUACCAGCUGGUACAAGGGCGGUCUACAUGAGGAUCACCCAUGUGUCAGCCCUUGGCAGCCAGCAACCGGCA | 9.28 | 11.8 |  |  |
| UAAAACAUGAGGAUCACCCAUGUAAUUGAUACCAGAGUGAUGAUCCUCCCUUGGCAGCAAAUAACGCAUUGAUUACAAUGCGAAA |  |  | 42.7 | 215 |
| UAAAACAUGAGGAUCACCCAUGUAUUUGAUACCAGAGUGAUGAUCCUCCCUUGGCAGCAAAUAACGCAUUGAUUACAAUGCGAAA |  |  | 42.8 | 143 |
| UACAUGAGGAUCACCCAUGUAUAGAGGGAUACCAGUGUCAGUGAGCACCCUUGGCAGCCCGCGAACAAUGGGUGCGCUAAAUAGU | 30.4 | 56.9 |  |  |
| UACAUGAGGAUCACCCAUGUAUGAAUAGAUACCAGAUAAAAUAAGGUCCCUUGGCAGCUAGUGAAUAAAGGGUGGGUAAAAUAAU | 9.22 | 9.51 |  |  |
| UACAUGAGGAUCACCCAUGUAUGAAUGGAUACCAGAUAAAAUAAGGUCCCUUGGCAGCUAGUGAAUCGAGGGUGGGUAUCAUGUU | 10.5 | 11.2 |  |  |
| UCACGAGGCCUGGAUACCAGCGACAUGAGGAUCACCCAUGUAUGAGGAUCAGCCAUGUUAUGCCCUUGGCAGCCACGAAGGUCAU | 14.6 | 94.5 |  |  |
| UCCACAUGAGGAUCACCCAUGUAAUCAGAUACCAGUGACGAAAGUCACCCUUGGCAGCUGAUUACUUUAGUUCGAGGGUGUUUGA | 102 | 202 |  |  |
| UCGCAUUGCUCAGAUACCAGACAUGAGGAUCACCCAUGUACCAAGGUAACCGAAAGGCAUGUCCCUUGGCAGCUGAGCAAUGCGU | 12.1 | 225 |  |  |
| UCGCAUUGCUGCGAUACCAGACAUGAGGAUCACCCAUGUACCAAGGUACGAAAAUAACAUGUCCCUUGGCAGCGCAGCAAUGCGU | 12.8 | 322 |  |  |
| UCGCUCGCAGAAAUGCGAGCGAGUUGCGAUACCAGCCCGGAAACGGGCCCUUGGCAGCGCACAUGAGGAUCACCCAUGUCAUGUU | 17.4 | 23.8 |  |  |
| UGACAUUGCUCAGAUACCAGACAUGAGGAUCACCCAUGUACCAAGAGUACAAAUUAAAAUGUCCCUUGGCAGCUGAGCAAUGUCU | 19.6 | 483 |  |  |
| UGAGAUCCUCAUGAUACCAGUGUACUACAUGAGGAUCACCCAUGUAGCAACAUCUGUAGACACCCUUGGCAGCAUGAGACCACGU |  |  | 18.3 | 23.7 |
| UGGUACAUGAGGAUCACCCAUGUUCCAGAUACCAGACUCCCGGUGGUCCCUUGGCAGCUGGUGGUACAUGAGGAUCACCCAUGUG | 30.4 | 49.9 |  |  |
| UGUAACAUGAGGAUCACCCAUGUGCACGAUACCAGCUUCGAAAGAGGCCCUUGGCAGCGUAUGCGUAAGCUGUAUAAUAUAUAUC |  |  | 11.4 | 13.6 |
| UGUAUGUGAUUUGAUACCAGACCAACUGGUAAAACAUGAGGAUCACCCAUGUAAACUUGGGUCCCUUGGCAGCAAAUCGCAUACU |  |  | 80.5 | 10.9 |
| UUCAGUACAACAGAUACCAGACAGUACUCUAAAUUGCAACAUGAGGAUCACCCAUGUAUAGUCCCUUGGCAGCUGUAAUGGGUGA |  |  | 114 | 174 |
| UUCUACAUGAGGAUCACCCAUGUGGGUGAUACCAGCACUUUUUGGUGCCCUUGGCAGCACAUGAGAAUACCGUACGAUCGGUGAU |  |  | 376 | 615 |
| UUUACAUGAGGAUCACCCAUGUGCCAUGAUACCAGACAUGAAAAUGUCCCUUGGCAGCAUGAAAGAUCCACGUCGGAAACGACGG |  |  | 176 | 308 |
| UUUGAAAUAACAGAUACCAGCGUGUUAUAAAACAUGAGGAUCACCCAUGUAGUGAUCAAGCGCCCUUGGCAGCUGGUAUUUUAGG |  |  | 85.4 | 196 |
| UUUGAUAGAACAGAUACCAGCGUGUUAUAAAACAUGAGGAUCACCCAUGUAGUGAUCAAGCGCCCUUGGCAGCUGGUUUGUUAGG |  |  | 135 | 182 |
| UUUUUUAACAUGGCGUAUCGGAAAACCGAUACCAGUACAGAAAUGUACCCUUGGCAGCGGCGUUUUACAUGAGGAUCACCCAUGU | 29.4 | 193 |  |  |
| UUUUUUAUCAUGGCGUAUCGGAAAACCGAUACCAGUACAGAAAUGUACCCUUGGCAGCGGCGUUUUACAUGAGGAUCACCCAUGU | 14.5 | 69.2 |  |  |
